Laboratory results: ChEMBL document CHEMBL1955763, “Antimicrobial activity of sulfonamides containing 5-chloro-2-hydroxybenzaldehyde and 5-chloro-2-hydroxybenzoic acid scaffold” (Eur J Med Chem, 2012)
Values after ≈ are worked out from the molar mass of the structure shown.

Experiments:
[1] = tested on: Trichophyton mentagrophytes; test: Antifungal activity against Trichophyton mentagrophytes 445 after 24 hrs by broth microdilution method; type: functional; conditions: Trichophyton mentagrophytes, 445, 24 h
Mycobacterium kansasii [2] = test: Antimycobacterial activity against Mycobacterium kansasii 6509/96 after 7 days; type: functional; conditions: 6509/96, 168 h
How it was run: (§1)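 Micromethod MIC in Sula semisynthetic medium, with compounds added as DMSO solutions at […]. Incubation at 37 °C. Inocula: M. kansasii 235/80 at dilution 10⁻⁴, clinical isolate 6509/96 at 10⁻⁵.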

Mycobacterium kansasii [3] = test: Antimycobacterial activity against Mycobacterium kansasii 6509/96 after 14 days; type: functional; conditions: 6509/96, 336 h; how it was run: as §1
Mycobacterium kansasii [4] = test: Antimycobacterial activity against Mycobacterium kansasii 235/80 after 14 days; type: functional; conditions: 235/80, 336 h; how it was run: as §1
Mycobacterium kansasii [5] = test: Antimycobacterial activity against Mycobacterium kansasii 235/80 after 21 days; type: functional; conditions: 235/80, 504 h; how it was run: as §1
[6] = Selectivity ratio of IC50 for human HepG2 cell sto MIC90 for Staphylococcus aureus CCM 4516/08; type: functional
[7] = tested on: Staphylococcus epidermidis; test: Antibacterial activity against methicillin-resistant Staphylococcus epidermidis H 6966/08 after 24 hrs by broth microdilution method; type: functional; conditions: H 6966/08, 24 h
How it was run: (§2)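 Microdilution broth method modified from M07-A07, in Mueller-Hinton broth at pH 7.4 (±0.2). Compounds were dissolved in DMSO. Inoculum was made in sterile water to 0.5 McFarland (1.5 × 10⁸ CFU/mL). MIC was taken as IC₉₀, meaning ≥90% growth reduction versus the drug-free control. Growth was read visually and by absorbance at 540 nm.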

[8] = tested on: Mycobacterium tuberculosis; test: Antimycobacterial activity against Mycobacterium tuberculosis H37Rv 331/88 after 14 days; type: functional; conditions: H37Rv 331/88, 336 h
Mycobacterium avium [9] = test: Antimycobacterial activity against isoniazid-, rifampicin-, ofloxacin-, ethambutol-resistant Mycobacterium avium 330/88 after 21 days; type: functional; conditions: 330/88, 504 h
How it was run: (§3)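 Micromethod in Sula semisynthetic medium, with compounds added as DMSO solutions over a two-fold series from 1000 down to 1. Inoculum for M. avium 330/88 was a 10⁻⁵ dilution. Plates were incubated at 37 °C and MIC was read after 14 and 21 days.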

Trichosporon asahii = test: Antifungal activity against Trichosporon asahii 1188 after 24 hrs by broth microdilution method; type: functional; conditions: Trichosporon asahii, 1188, 24 h
How it was run: (§4)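 Microdilution broth per CLSI M27-A3 (yeasts) or M38-A2 (moulds) in RPMI 1640 with glutamine, buffered to pH 7.0 with 0.165 mol MOPS. Compounds were in DMSO. Final inoculum was 5 × 10³ ± 0.2 CFU/mL. Other conditions matched the antibacterial assay, with MIC as IC₉₀ read visually and at 540 nm. Determined twice, in duplicate.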

[10] = tested on: Mycobacterium tuberculosis; test: Antimycobacterial activity against Mycobacterium tuberculosis H37Rv 331/88 after 21 days; type: functional; conditions: H37Rv 331/88, 504 h; how it was run: as §3
Staphylococcus aureus [11] = test: Antibacterial activity against Staphylococcus aureus CCM 4516/08 after 24 hrs by broth microdilution method; type: functional; conditions: CCM 4516/08, 24 h; how it was run: as §2
Mycobacterium kansasii [12] = test: Antimycobacterial activity against Mycobacterium kansasii 6509/96 after 21 days; type: functional; conditions: 6509/96, 504 h; how it was run: as §1
[13] = Selectivity ratio of IC50 for human HepG2 cell sto MIC100 for Mycobacterium kansasii 6509/96; type: functional
Staphylococcus aureus [14] = test: Antibacterial activity against methicillin-resistant Staphylococcus aureus H 5996/08 after 48 hrs by broth microdilution method; type: functional; conditions: H 5996/08, 48 h; how it was run: as §2
HepG2 = test: Cytotoxicity against human HepG2 cells after 24 hrs by MTS assay; type: cell-based; conditions: HepG2, 24 h
How it was run: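 Hep G2 human liver cells (passage 3–4), 10 000 per well, in MEM with 1% glutamine, 10% fetal serum and 1% non-essential amino acids. Compounds were added from DMSO at eight increasing concentrations in quadruplicate. Exposure was 24 h at 37 °C in 5% CO₂, then MTS reagent for 1.5 h. Formazan was read at 490 nm and IC₅₀ derived as 50% of control viability.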

Staphylococcus aureus [15] = test: Antibacterial activity against methicillin-resistant Staphylococcus aureus H 5996/08 after 24 hrs by broth microdilution method; type: functional; conditions: H 5996/08, 24 h; how it was run: as §2
Enterococcus sp. = test: Antibacterial activity against Enterococcus sp. J 14365/08 after 24 hrs by broth microdilution method; type: functional; conditions: J 14365/08, 24 h
How it was run: (§5)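 Broth microdilution modified from standard M07-A07 in Mueller-Hinton broth at pH 7.4 (±0.2). Compounds were dissolved in DMSO. Inoculum in sterile water was adjusted to 0.5 McFarland (1.5 × 10⁸ CFU/mL). MIC was taken as IC₉₀, i.e. ≥90% growth reduction versus control, read visually and spectrophotometrically at 540 nm.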

Mycobacterium kansasii [16] = test: Antimycobacterial activity against Mycobacterium kansasii 235/80 after 7 days; type: functional; conditions: 235/80, 168 h; how it was run: as §1
[17] = Selectivity ratio of IC50 for human HepG2 cell sto MIC100 for Mycobacterium kansasii 235/80; type: functional
[18] = tested on: Staphylococcus epidermidis; test: Antibacterial activity against methicillin-resistant Staphylococcus epidermidis H 6966/08 after 48 hrs by broth microdilution method; type: functional; conditions: H 6966/08, 48 h; how it was run: as §2
Mycobacterium avium [19] = test: Antimycobacterial activity against isoniazid-, rifampicin-, ofloxacin-, ethambutol-resistant Mycobacterium avium 330/88 after 14 days; type: functional; conditions: 330/88, 336 h; how it was run: as §3
Staphylococcus aureus [20] = test: Antibacterial activity against Staphylococcus aureus CCM 4516/08 after 48 hrs by broth microdilution method; type: functional; conditions: CCM 4516/08, 48 h; how it was run: as §5
Escherichia coli = test: Antibacterial activity against Escherichia coli CCM 4517 after 24 hrs by broth microdilution method; type: functional; conditions: CCM 4517, 24 h; how it was run: as §5
[21] = tested on: Mycobacterium avium complex sp.; test: Antimycobacterial activity against Mycobacterium avium complex; type: functional
Klebsiella pneumoniae [22] = test: Antibacterial activity against Klebsiella pneumoniae D 11750/08 after 24 hrs by broth microdilution method; type: functional; conditions: D 11750/08, 24 h; how it was run: as §5
Aspergillus fumigatus = test: Antifungal activity against Aspergillus fumigatus 231 after 24 hrs by broth microdilution method; type: functional; conditions: Aspergillus fumigatus, 231, 24 h; how it was run: as §4
[23] = Selectivity ratio of IC50 for human HepG2 cell sto MIC90 for methicillin-resistant Staphylococcus aureus H 5996/08; type: functional
Klebsiella pneumoniae [24] = test: Antibacterial activity against ESBL-positive Klebsiella pneumoniae J 14368/08 after 24 hrs by broth microdilution method; type: functional; conditions: J 14368/08, 24 h; how it was run: as §5
Pseudomonas aeruginosa = test: Antibacterial activity against Pseudomonas aeruginosa CCM 1961 after 24 hrs by broth microdilution method; type: functional; conditions: CCM 1961, 24 h; how it was run: as §5
[25] = tested on: Mycobacterium tuberculosis; test: Antituberculosis activity against Mycobacterium tuberculosis H37Rv after 18 hrs by alamar blue assay; type: functional, organism-based
Pichia kudriavzevii = test: Antifungal activity against Candida krusei E58 after 24 hrs by broth microdilution method; type: functional; conditions: E58, 24 h; how it was run: as §4
Candida albicans = test: Antifungal activity against Candida albicans ATCC 44857 after 24 hrs by broth microdilution method; type: functional; conditions: ATCC 44857, 24 h; how it was run: as §4
Lichtheimia corymbifera = test: Antifungal activity against Absidia corymbifera 272 after 24 hrs by broth microdilution method; type: functional; conditions: Lichtheimia corymbifera, 272, 24 h; how it was run: as §4
Candida tropicalis = test: Antifungal activity against Candida tropicalis 156 after 24 hrs by broth microdilution method; type: functional; conditions: Candida tropicalis, 156, 24 h; how it was run: as §4
Nakaseomyces glabratus = test: Antifungal activity against Candida glabrata 20/I after 24 hrs by broth microdilution method; type: functional; how it was run: as §4

SMILES | MIC (Mycobacterium kansasii [2]) [µM] | MIC (Mycobacterium kansasii [3]) [µM] | MIC (Mycobacterium kansasii [4]) [µM] | MIC (Mycobacterium kansasii [5]) [µM] | Ratio [6] | MIC [7] [µM] | MIC [8] [µM] | MIC (Mycobacterium avium [9]) [µM] | MIC [10] [µM] | MIC (Staphylococcus aureus [11]) [µM] | MIC (Mycobacterium kansasii [12]) [µM] | Ratio [13] | MIC (Staphylococcus aureus [14]) [µM] | IC50 (HepG2) [µM] | MIC (Staphylococcus aureus [15]) [µM] | MIC (Mycobacterium kansasii [16]) [µM] | Ratio [17] | MIC [18] [µM] | MIC (Mycobacterium avium [19]) [µM] | MIC (Staphylococcus aureus [20]) [µM] | also measured
Cc1cc(C)nc(NS(=O)(=O)c2ccc(NC(=O)c3cc(Cl)ccc3O)cc2)n1 | 16 (≈ 6.93 µg/mL) | 62.5 (≈ 27.1 µg/mL) | 32 (≈ 13.9 µg/mL) | 62.5 (≈ 27.1 µg/mL) | 10.8 | 31.2 (≈ 13.5 µg/mL) | 125 (≈ 54.1 µg/mL) | 62.5 (≈ 27.1 µg/mL) | 125 (≈ 54.1 µg/mL) | 15.6 (≈ 6.76 µg/mL) | 62.5 (≈ 27.1 µg/mL) | 5.4 | 31.2 (≈ 13.5 µg/mL) | 337 | 15.6 (≈ 6.76 µg/mL) | 16 (≈ 6.93 µg/mL) | 5.4 | 250 (≈ 108 µg/mL) | 32 (≈ 13.9 µg/mL) | 15.6 (≈ 6.76 µg/mL) | MIC [1]: 125 µM (≈ 54.1 µg/mL); MIC (Trichosporon asahii): 125 µM (≈ 54.1 µg/mL); MIC (Enterococcus sp.): 125 µM (≈ 54.1 µg/mL)
Cc1cc(NS(=O)(=O)c2ccc(N)cc2)no1 [SULFAMETHOXAZOLE] | 4 (≈ 1.01 µg/mL) | 4 (≈ 1.01 µg/mL) | 16 (≈ 4.05 µg/mL) | 16 (≈ 4.05 µg/mL) | 5.2 | 250 (≈ 63.3 µg/mL) | 32 (≈ 8.11 µg/mL) | 62.5 (≈ 15.8 µg/mL) | 32 (≈ 8.11 µg/mL) | 250 (≈ 63.3 µg/mL) | 4 (≈ 1.01 µg/mL) | 163.9 | 250 (≈ 63.3 µg/mL) | 2620 | 62.5 (≈ 15.8 µg/mL) | 8 (≈ 2.03 µg/mL) | 163.9 | 500 (≈ 127 µg/mL) | 32 (≈ 8.11 µg/mL) | 500 (≈ 127 µg/mL) | MIC (Escherichia coli): ≥ 500 µM; MIC50 [21]: 30 µg/mL (≈ 118 µM); MIC80 [21]: 30 µg/mL (≈ 118 µM); MIC (Klebsiella pneumoniae [22]): ≥ 500 µM; MIC (Aspergillus fumigatus): 250 µM (≈ 63.3 µg/mL); Ratio [23]: 5.2; MIC (Klebsiella pneumoniae [24]): ≥ 500 µM; MIC (Pseudomonas aeruginosa): ≥ 500 µM
Nc1ccc(S(=O)(=O)Nc2nccs2)cc1 [SULFATHIAZOLE] | 1 (≈ 0.255 µg/mL) | 2 (≈ 0.511 µg/mL) | 4 (≈ 1.02 µg/mL) | 4 (≈ 1.02 µg/mL) | 33.2 | > 500 | 32 (≈ 8.17 µg/mL) | 62.5 (≈ 16 µg/mL) | 62.5 (≈ 16 µg/mL) | 31.2 (≈ 7.98 µg/mL) | 2 (≈ 0.511 µg/mL) | 1040.3 | 125 (≈ 31.9 µg/mL) | 4160 | 62.5 (≈ 16 µg/mL) | 2 (≈ 0.511 µg/mL) | 1040.3 | > 500 | 62.5 (≈ 16 µg/mL) | 62.5 (≈ 16 µg/mL) | IC50 [25]: ≥ 5 µM
Cc1cc(NS(=O)(=O)c2ccc(/N=C/c3cc(Cl)ccc3O)cc2)no1 | 4 (≈ 1.57 µg/mL) | 4 (≈ 1.57 µg/mL) | 8 (≈ 3.13 µg/mL) | 16 (≈ 6.27 µg/mL) | 6.1 | > 500 | 125 (≈ 49 µg/mL) | 125 (≈ 49 µg/mL) | 250 (≈ 98 µg/mL) | 31.2 (≈ 12.2 µg/mL) | 8 (≈ 3.13 µg/mL) | 12.1 | 31.2 (≈ 12.2 µg/mL) | 193 | 15.6 (≈ 6.12 µg/mL) | 4 (≈ 1.57 µg/mL) | 12.1 | > 500 | 62.5 (≈ 24.5 µg/mL) | 31.2 (≈ 12.2 µg/mL) | MIC (Escherichia coli): 125 µM (≈ 49 µg/mL); MIC (Pichia kudriavzevii): > 125 µM; MIC [1]: > 125 µM; MIC (Klebsiella pneumoniae [22]): 500 µM (≈ 196 µg/mL); MIC (Candida albicans): > 125 µM; MIC (Lichtheimia corymbifera): > 125 µM; MIC (Aspergillus fumigatus): > 125 µM; MIC (Trichosporon asahii): > 125 µM; MIC (Klebsiella pneumoniae [24]): 500 µM (≈ 196 µg/mL); MIC (Pseudomonas aeruginosa): ≥ 500 µM; MIC (Candida tropicalis): > 125 µM; MIC (Nakaseomyces glabratus): > 125 µM
